We go through 14 molecules from ChEMBL document CHEMBL1146214, “Bioactive cardenolides from the stems and twigs of Nerium oleander” (J Nat Prod, 2007).

Usually IC50 stands for the midpoint of a concentration-inhibition curve.

Assay [1] is described as follows: Reversal of multidrug resistance assessed as effect on calcein accumulation in MDR-human 2780 AD cells at 0.25 ug/ml relative to control. Format: functional. A digest of the protocol:
(§1)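 Multidrug-resistant human ovarian cancer 2780AD cells were loaded with calcein AM in the presence of test compound at 0.25, 2.5 or 25 μg/mL. Intracellular calcein, formed by enzymatic hydrolysis, was measured by fluorescence and expressed relative to a no-compound control. Values are means of triplicate determinations.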

Assay [2] is described as follows: Reversal of multidrug resistance assessed as effect on calcein accumulation in MDR-human 2780 AD cells at 0.25 ug/ml relative to verapamil. Format: functional. Summed up: (§2)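 Multidrug-resistant 2780AD ovarian cancer cells were incubated with calcein AM plus test compound at 0.25, 2.5 or 25 μg/mL. Cellular calcein accumulation was read by fluorescence and expressed as a percentage of the verapamil response. Values are based on triplicate determinations.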

In assay [3] the test system is A549. Nature of the assay: Viability of human A549 cells by MTT assay after 24 hrs. Format: cell-based. Conditions: A549, 24 h. Summed up:
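A549 cells were exposed to serial compound dilutions for 24 h, and viability was measured by MTT. Viability % was taken as background-corrected absorbance relative to control. IC50 was derived from this, using triplicate cultures.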
For orientation: Formazan colour is commonly taken as a measure of viable cells.

Assay [4] in a line: Reversal of multidrug resistance assessed as effect on calcein accumulation in MDR-human 2780 AD cells at 2.5 ug/ml relative to verapamil. It is filed as functional. A digest of the protocol: as §2
For a further assay, the system named is WI-38 VA13. Kind of assay: Growth inhibition of human VA13 cells. Format: functional, cell-based. Summed up: (§3)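 Growth inhibition assayed in normal human fibroblasts WI-38, their malignant transformant VA-13, and human liver tumour HepG2 cells; IC50 reported.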
The subject of assay [5] is A549. Kind of assay: Inhibition of induction of ICAM1 expression in human A549 cells in presence of TNFalpha after 1 hr. It is filed as functional, cell-based. Conditions: A549, 1 h. A digest of the protocol: (§4)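 A549 cells (2 × 10⁴ cells/well) were pretreated with a range of compound concentrations for 1 h, then stimulated with IL-1α or TNF-α for 6 h. Surface ICAM-1 was detected with primary and secondary antibodies plus enzyme substrate, read as absorbance at 415 nm. Expression was taken as % of control after subtracting the unstimulated background. IC50 was derived from this, using triplicate cultures.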

Assay [6] in a line: Reversal of multidrug resistance assessed as effect on calcein accumulation in MDR-human 2780 AD cells at 25 ug/ml relative to verapamil. Format: functional. Summed up:
as §2

Assay [7] can be described thus: Reversal of multidrug resistance assessed as effect on calcein accumulation in MDR-human 2780 AD cells at 25 ug/ml relative to control. Format: functional. A digest of the protocol: as §1
The nature of assay [8]: Growth inhibition of human WI38 cells. It is filed as cell-based. Conditions: WI-38. Summed up: as §3
Assay [9] can be described thus: Reversal of multidrug resistance assessed as effect on calcein accumulation in MDR-human 2780 AD cells at 2.5 ug/ml relative to control. Format: functional. Summed up:
as §1

Assay [10] has as its system A549. Nature of the assay: Inhibition of induction of ICAM1 expression in human A549 cells in presence of IL1-alpha after 1 hr. Format: functional, cell-based. The note with it: A549, 1 h. A digest of the protocol:
as §4

The test system of the next assay is HepG2. Nature of the assay: Growth inhibition of human HepG2 cells. Format: functional, cell-based. A digest of the protocol: as §3

Consider `CO[C@@H]1C[C@H](O[C@H]2CC[C@@]3(C)[C@@H](CC[C@@H]4[C@@H]3CC[C@]3(C)[C@@H](C5=CC(=O)OC5)[C@@H](OC(C)=O)C[C@]43O)C2)O[C@H](C)[C@@H]1O`, for which the Activity is given as 105% in assay [1]; 113% in [2]; 128% in assay [4]; 82% in assay [6]; 109% in [7]; 126% in assay [9]. The concentration for half-maximal inhibition (IC50) in the assay with A549 [3] was above 100 µM; in the assay on WI-38 VA13 it was 0.72 µM; in the assay with A549 [5], 16.9 µM; in assay [8], 23 µM; in the assay with A549 [10], 21.5 µM.
As to `CO[C@@H]1C[C@H](O[C@H]2CC[C@@]3(C)[C@H](CC[C@@]45O[C@@]46C[C@H]4O[C@@]4(C4=CC(=O)OC4)[C@@]6(C)CC[C@H]35)C2)O[C@H](C)[C@@H]1O`, the Activity was 104% in assay [1], 97% in assay [7] and 96% in [9]. The IC50 in the assay with A549 [3] was above 100 µM; with A549 [5] it was 45.6 µM; in the assay on HepG2 it was 74.1 µM; in assay [8] it was 40.9 µM; with A549 [10], 62.1 µM.
Consider `CO[C@@H]1C[C@H](O[C@H]2CC[C@@]3(C)[C@H](CC[C@@H]4[C@@H]3CC[C@]3(C)[C@@H](C5=CC(=O)OC5)[C@@H](OC(C)=O)C[C@]43O)C2)O[C@H](C)[C@@H]1O`, for which the values for the Activity in assay [1], in [7] and in assay [9] were 67%, 75% and 77%, respectively. Also, the half-maximal inhibitory concentration (IC50) was above 316 µM in the assay with A549 [3]; 0.17 µM in the assay with WI-38 VA13; 0.31 µM in the assay with A549 [5]; 1.5 µM in the assay on HepG2; 0.09 µM in assay [8]; 0.51 µM with A549 [10].
As to `CO[C@@H]1C[C@H](O[C@H]2CC[C@@]3(C)[C@H](CC[C@@H]4[C@@H]3CC[C@]3(C)[C@@H](C5=CC(=O)OC5)CC[C@]43O)C2)O[C@H](C)[C@@H]1O`, the Activity in [1] is 93%; in assay [7], 96%; in [9], 89%. The 50% inhibitory concentration (IC50) was above 316 µM in the assay with A549 [3]; 0.18 µM in the assay on WI-38 VA13; 0.48 µM with A549 [5]; 1.5 µM in the assay on HepG2; 0.07 µM in assay [8]; 0.2 µM with A549 [10].
On to `CO[C@@H]1C[C@H](O[C@H]2CC[C@@]3(C)[C@H](CC[C@]4(O)[C@@H]3CC[C@]3(C)[C@@H](C5=CC(=O)OC5)CC[C@@]34O)C2)O[C@H](C)[C@@H]1O`, for which the Activity is 112% in assay [1], 112% in assay [7] and 107% in [9]. In addition, the IC50 in the assay on A549 [3] is above 100 µM; in the assay with WI-38 VA13, 1.6 µM; with A549 [5], 5.9 µM; in the assay on HepG2, 4.7 µM; in [8], 9.4 µM; in the assay on A549 [10] it was 6 µM.
As for `CO[C@@H]1C[C@H](O[C@H]2CC[C@@]3(C)[C@H](CC[C@@]45O[C@@]46CC=C(C4=CC(=O)OC4)[C@@]6(C)CC[C@H]35)C2)O[C@H](C)[C@@H]1O`, the Activity in assay [1] is on record as 88%; in assay [7], 99%; in assay [9], 89%. Besides, the figures for the half-maximal inhibitory concentration (IC50) in the assay on A549 [3] and with A549 [10] were above 316 µM and 133 µM, respectively.
With `CO[C@H]1C[C@H](O[C@H]2CC[C@@]3(C)[C@H](CC[C@@H]4[C@@H]3CC[C@]3(C)[C@@H](C5=CC(=O)OC5)CC[C@]43O)C2)O[C@H](C)[C@@H]1O`, the values for the Activity in assay [1], in [7] and in [9] were 89%, 86% and 83%, respectively. The IC50 in the assay with A549 [3] is above 100 µM; with WI-38 VA13, 0.8 µM; in the assay on A549 [5], 0.16 µM; in the assay on HepG2 it was 0.14 µM; in [8], below 0.02 µM; in the assay with A549 [10], 0.2 µM.
Regarding `CC(=O)O[C@H]1C[C@]2(O)[C@@H]3CC[C@@H]4C[C@@H](O)CC[C@]4(C)[C@H]3CC[C@]2(C)[C@H]1C1=CC(=O)OC1`, the values for the Activity in assay [1], in [7] and in assay [9] were 92%, 99% and 100%, respectively. Moreover, the IC50 in the assay with A549 [3] was above 100 µM; with WI-38 VA13, 0.16 µM; in the assay with A549 [5], 0.36 µM; in the assay with HepG2 it was 0.2 µM; in assay [8], 1.7 µM; in the assay with A549 [10], 0.52 µM.
Consider `CO[C@@H]1C[C@H](O[C@H]2CC[C@@]3(C)[C@H](CC[C@@]45O[C@@]46CC[C@H](C4=CC(=O)OC4)[C@@]6(C)CC[C@H]35)C2)O[C@H](C)[C@@H]1O`, for which the Activity in [1] was 92%; in assay [7], 112%; in [9], 102%. The IC50 is above 316 µM in the assay with A549 [3]; 13.4 µM in the assay with WI-38 VA13; 76.4 µM in the assay with HepG2; 33.1 µM in assay [8]; 13.9 µM with A549 [10].
Turning to `CO[C@H]1C[C@H](O[C@H]2CC[C@@]3(C)[C@H](CC[C@@]45O[C@@]46CC=C(C4=CC(=O)OC4)[C@@]6(C)CC[C@H]35)C2)O[C@H](C)[C@@H]1O`, the Activity in assay [1] is on record as 99%; in [7], 102%; in [9], 100%. The IC50 in the assay with A549 [3] is above 100 µM; in the assay on WI-38 VA13 it was 85.7 µM; in the assay with A549 [5], 55.4 µM; in the assay with HepG2 it was 81.4 µM; in [8], 16.3 µM; with A549 [10] it was 69.3 µM.
With `CO[C@H]1C[C@H](O[C@H]2CC[C@@]3(C)[C@H](CC[C@@H]4[C@@H]3CC[C@]3(C)[C@@H](C5=CC(=O)OC5)[C@@H](OC(C)=O)C[C@]43O)C2)O[C@H](C)[C@@H]1O`, the Activity is listed as 90% in assay [1], 91% in assay [7] and 81% in assay [9]. The half-inhibitory concentration (IC50) with A549 [3] was above 1000 µM; with WI-38 VA13, 0.24 µM; with HepG2, 0.82 µM; in assay [8], 0.08 µM; with A549 [10], 0.57 µM.
As for `C[C@]12CC[C@H](O)C[C@H]1CC[C@@H]1[C@@H]2CC[C@]2(C)[C@@H](C3=CC(=O)OC3)CC[C@]12O` [DIGITOXIGENIN], the Activity in assay [1] was 86%; in assay [7], 66%; in [9] it was 74%. The IC50 in the assay with A549 [3] was above 316 µM; in the assay on WI-38 VA13 it was 1.9 µM; in the assay on HepG2, 18 µM; in assay [8], 11.8 µM; with A549 [10], 0.62 µM.
With `COc1cccc2c1C(=O)c1c(O)c3c(c(O)c1C2=O)C[C@@](O)(C(=O)CO)C[C@@H]3O[C@H]1C[C@H](N)[C@H](O)[C@H](C)O1` [DOXORUBICIN], the IC50 in the assay on WI-38 VA13 was determined as 0.4 µM; in the assay with HepG2, 1.3 µM; in assay [8], 0.7 µM.
`CC(=O)O[C@H]1C(=O)[C@@]2(C)[C@H]([C@H](OC(=O)c3ccccc3)[C@]3(O)C[C@H](OC(=O)[C@H](O)[C@@H](NC(=O)c4ccccc4)c4ccccc4)C(C)=C1C3(C)C)[C@]1(OC(C)=O)CO[C@@H]1C[C@@H]2O` [PACLITAXEL]: half-maximal inhibition in assay [8] (IC50) required 0.04 µM.
